Results published in ChEMBL document CHEMBL4619801, “Discovery of Phthalazinone Derivatives as Novel Hepatitis B Virus Capsid Inhibitors” (J Med Chem, 2020).

Key:
[1] = Drug metabolism in mouse liver microsomes assessed as compound level by measuring UV-area of metabolite-M2 at 3 uM in presence of NADPH incubated for 60 mins by UPLC-UV/QTOF MS analysis; format: ADME, Microsome; settings: 1 h
Procedure, shortened: (§1)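 Each incubation held liver microsomes (human, monkey, dog, rat or mouse) at 0.5 mg/mL with 3.0 μM compound in 100 mM potassium phosphate, pH 7.4. After 3 min prewarming at 37 °C, the reaction was started with 1 mM NADPH. It was stopped at 60 min with ice-cold acetonitrile. Parent remaining and metabolites were judged from relative UV area.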

[2] = Tmax in Sprague-Dawley rat at 20 mg/kg, po dosed as single administration; format: ADME, organism-based; settings: in vivo
Hepatitis B virus [3] = assay: Antiviral activity against Hepatitis B virus assessed as reduction in HBV DNA-free capsid formation; format: functional, organism-based
Hepatitis B virus [4] = assay: Antiviral activity against HBV infected in human HepG2.2.15 cells assessed as reduction in cytoplasmic HBV-DNA replication incubated for 8 days by real-time PCR analysis; format: functional, organism-based; settings: HepG2 2.2.15, 192 h
[5] = Drug metabolism in dog liver microsomes assessed as compound level by measuring LC-MS area of metabolite-M1 at 3 uM in presence of NADPH incubated for 60 mins by UPLC-UV/QTOF MS analysis; format: ADME, Canis lupus familiaris, Microsome; settings: 1 h; procedure, shortened: as §1
[6] = Drug metabolism in mouse liver microsomes assessed as compound level by measuring UV-area of metabolite-M1 at 3 uM in presence of NADPH incubated for 60 mins by UPLC-UV/QTOF MS analysis; format: ADME, Microsome; settings: 1 h; procedure, shortened: as §1
[7] = Drug metabolism in rat liver microsomes assessed as compound level by measuring LC-MS area of metabolite-M1 at 3 uM in presence of NADPH incubated for 60 mins by UPLC-UV/QTOF MS analysis; format: ADME, Microsome; settings: 1 h; procedure, shortened: as §1
[8] = Drug metabolism in human liver microsomes assessed as compound level by measuring LC-MS area at 3 uM in presence of NADPH incubated for 60 mins by UPLC-UV/QTOF MS analysis; format: ADME, Microsome; settings: 1 h; procedure, shortened: as §1
[9] = Drug metabolism in human liver microsomes assessed as compound level by measuring UV-area of metabolite-M1 at 3 uM in presence of NADPH incubated for 60 mins by UPLC-UV/QTOF MS analysis; format: ADME, Microsome; settings: 1 h; procedure, shortened: as §1
[10] = Cmax in Sprague-Dawley rat at 20 mg/kg, po dosed as single administration; format: ADME, organism-based; design: dose 20 mg/kg, route oral; settings: in vivo

Cc1cc(-c2ccc(F)nc2F)nn(Cc2ccc(Cl)cc2)c1=O
Activity [1]: 15.4 ×10³ No_unit
Tmax [2]: 15 min
IC50 (Hepatitis B virus [3]): 87 nM
IC50 (Hepatitis B virus [4]): 98 nM
Activity [5]: 5.97 ×10³ No_unit
Activity [6]: 117 ×10³ No_unit
Activity [7]: 3.05 ×10³ No_unit
Activity [8]: 13.5 ×10³ No_unit
Activity [9]: 51.3 ×10³ No_unit
Cmax [10]: 352 ng/mL
